In ChEMBL document CHEMBL1671683, “Activity of linezolid in an in vitro pharmacokinetic-pharmacodynamic model using different dosages and Staphylococcus aureus and Enterococcus faecalis strains with and without a hypermutator phenotype” (Antimicrob Agents Chemother, 2010):

What was measured:
Enterococcus faecalis [1] = assay: Bactericidal activity against 14 hrs peripheral compartment culture samples of Enterococcus faecalis Ef1497 MutM3 in two-compartment pharmacokinetic/pharmacodynamic model assessed as effect on bacterial count at 600 mg, bid administered as 0.5 hr infusion; type: functional
How it was run: (§1)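 An 18-h culture concentrated 50-fold was injected into the peripheral compartment 3 h pre-sampling (~10^8 CFU/ml E. faecalis, 10^9 S. aureus). Counts came from dilution plating (detection limit 2–3 log10 CFU/ml), expressed as Δlog CFU/ml from treatment start. Run in duplicate.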

Enterococcus faecalis [2] = assay: Bactericidal activity against 12.5 hrs peripheral compartment culture samples of Enterococcus faecalis ATCC 29212 in two-compartment pharmacokinetic/pharmacodynamic model assessed as effect on bacterial count at 200 mg, bid administered as 0.5 hr infusion; type: functional; how it was run: as §1
[3] = Volume of distribution at steady state in two-compartment pharmacokinetic/pharmacodynamic model at 400 mg, bid administered as 0.5 hrs infusion; type: ADME, organism-based; conditions: iv, read-out: Vdss
[4] = Total clearance in two-compartment pharmacokinetic/pharmacodynamic model at 600 mg, bid administered as 0.5 hrs infusion; type: ADME, organism-based; conditions: iv
[5] = Tmax in two-compartment pharmacokinetic/pharmacodynamic model at 200 mg, bid administered as 0.5 hr infusion over 24 hrs; type: ADME, organism-based; conditions: iv
How it was run: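 Two-compartment in vitro hollow-fibre model in cation-adjusted, protein-free Mueller-Hinton broth at 37°C. Human total-plasma linezolid profile simulated as 0.5-h infusion every 12 h for 48 h, computer-controlled syringe pump into central compartment. […] Peripheral samples assayed by validated HPLC-UV (quantification limit 0.39 μg/ml). Tmax read directly from concentration-time profiles. Run in duplicate.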

[6] = Cmax in two-compartment pharmacokinetic/pharmacodynamic model at 600 mg, bid administered as 0.5 hrs infusion; type: ADME, organism-based; parameters: dose 600 mg; conditions: iv
[7] = test system: Staphylococcus aureus subsp. aureus RN4220; assay: AUBC (0 to 24 hrs) in Staphylococcus aureus RN4220MutS2 in two-compartment pharmacokinetic/pharmacodynamic model at 600 mg, bid administered as 0.5 hr infusion for 2 days; type: functional
How it was run: (§2)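 Hollow-fibre two-compartment model in cation-adjusted, protein-free MH broth at 37°C. Human total-plasma linezolid profile simulated as 0.5-h infusion every 12 h for 48 h. Concentrated 18-h culture injected into the peripheral compartment 3 h before first sample, giving about 10^8 (E. faecalis) or 10^9 (S. aureus) CFU/ml. Viable counts by dilution plating over 0–24 h. Area indices calculated versus growth control curve. Duplicate runs.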

Enterococcus faecalis [8] = assay: Bactericidal activity against 24 hrs peripheral compartment culture samples of Enterococcus faecalis Ef1497 MutM3 in two-compartment pharmacokinetic/pharmacodynamic model assessed as effect on bacterial count at 200 mg, bid administered as 0.5 hr infusion; type: functional; how it was run: as §1
Enterococcus faecalis [9] = assay: Bactericidal activity against 14 hrs peripheral compartment culture samples of Enterococcus faecalis ATCC 29212 in two-compartment pharmacokinetic/pharmacodynamic model assessed as effect on bacterial count at 200 mg, bid administered as 0.5 hr infusion; type: functional; how it was run: as §1
[10] = Apparent volume of distribution in two-compartment pharmacokinetic/pharmacodynamic model at 200 mg, bid administered as 0.5 hr infusion over 24 hrs; type: ADME, organism-based; conditions: in vivo, iv
Enterococcus faecalis [11] = assay: ABBC (0 to 24 hrs) in Enterococcus faecalis ATCC 29212 in two-compartment pharmacokinetic/pharmacodynamic model at 600 mg, bid administered as 0.5 hr infusion for 2 days; type: functional; how it was run: as §2
[12] = Cmax in two-compartment pharmacokinetic/pharmacodynamic model at 200 mg, bid administered as 0.5 hrs infusion; type: ADME, organism-based; parameters: dose 200 mg; conditions: iv
[13] = AUC in two-compartment pharmacokinetic/pharmacodynamic model at 200 mg, bid administered as 0.5 hrs infusion; type: ADME; conditions: iv
in vitro [14] = conditions: two-compartment pharmacokinetic/pharmacodynamic model, iv, 800 mg
Enterococcus faecalis [15] = assay: Bactericidal activity against 48 hrs peripheral compartment culture samples of Enterococcus faecalis Ef1497 MutM3 in two-compartment pharmacokinetic/pharmacodynamic model assessed as effect on bacterial count at 200 mg, bid administered as 0.5 hr infusion; type: functional; how it was run: as §1
Staphylococcus aureus [16] = assay: Bactericidal activity against 2 hrs peripheral compartment culture samples of Staphylococcus aureus RN4220 in two-compartment pharmacokinetic/pharmacodynamic model assessed as effect on bacterial count at 600 mg, bid administered as 0.5 hr infusion; type: functional; how it was run: as §1
[17] = Apparent volume of distribution in two-compartment pharmacokinetic/pharmacodynamic model bid administered as 0.5 hr infusion over 24 hrs; conditions: in vivo, iv
Enterococcus faecalis [18] = assay: ABBC (0 to 24 hrs) in Enterococcus faecalis Ef1497 MutM3 in two-compartment pharmacokinetic/pharmacodynamic model at 600 mg, bid administered as 0.5 hr infusion for 2 days; type: functional; how it was run: as §2
Enterococcus faecalis [19] = assay: Bactericidal activity against 48 hrs peripheral compartment culture samples of Enterococcus faecalis Ef1497 in two-compartment pharmacokinetic/pharmacodynamic model assessed as effect on bacterial count at 800 mg, bid administered as 0.5 hr infusion; type: functional; how it was run: as §1
in vitro [20] = conditions: two-compartment pharmacokinetic/pharmacodynamic model, iv, 200 mg
[21] = Mean residence time in two-compartment pharmacokinetic/pharmacodynamic model at 800 mg, bid administered as 0.5 hr infusion over 24 hrs; type: ADME, organism-based; conditions: in vivo, iv
Staphylococcus aureus [22] = assay: Bactericidal activity against 0.5 hrs peripheral compartment culture samples of Staphylococcus aureus RN4220 MutS2 in two-compartment pharmacokinetic/pharmacodynamic model assessed as effect on bacterial count at 600 mg, bid administered as 0.5 hr infusion; type: functional
How it was run: (§3)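 Two-compartment hollow-fibre model in cation-adjusted, protein-free MH broth, 37°C. Linezolid given as simulated 0.5-h infusion twice daily. Inoculum grown 18 h, concentrated 50-fold and placed in the peripheral compartment 3 h before t0. Peripheral samples at set times counted by dilution plating. First 10-fold dilution not plated, limiting detection to 2–3 log10 CFU/ml. Δlog CFU/ml taken from t0 count. Duplicates.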

[23] = Residual concentration at the end of the administration interval in two-compartment pharmacokinetic/pharmacodynamic model at 200 mg, bid administered as 0.5 hr infusion over 24 hrs; type: ADME; conditions: in vivo, iv
Enterococcus faecalis [24] = assay: Bactericidal activity against 14 hrs peripheral compartment culture samples of Enterococcus faecalis ATCC 29212 in two-compartment pharmacokinetic/pharmacodynamic model assessed as effect on bacterial count at 600 mg, bid administered as 0.5 hr infusion; type: functional; how it was run: as §1
Enterococcus faecalis [25] = assay: Bactericidal activity against 0.5 hrs peripheral compartment culture samples of Enterococcus faecalis Ef1497 MutM3 in two-compartment pharmacokinetic/pharmacodynamic model assessed as effect on bacterial count at 600 mg, bid administered as 0.5 hr infusion; type: functional; how it was run: as §3
Enterococcus faecalis [26] = assay: Bactericidal activity against 0.5 hrs peripheral compartment culture samples of Enterococcus faecalis ATCC 29212 in two-compartment pharmacokinetic/pharmacodynamic model assessed as effect on bacterial count at 200 mg, bid administered as 0.5 hr infusion; type: functional; how it was run: as §3
Enterococcus faecalis [27] = assay: Bactericidal activity against 2 hrs peripheral compartment culture samples of Enterococcus faecalis Ef1497 MutM3 in two-compartment pharmacokinetic/pharmacodynamic model assessed as effect on bacterial count at 600 mg, bid administered as 0.5 hr infusion; type: functional; how it was run: as §1

CC(=O)NC[C@H]1CN(c2ccc(N3CCOCC3)c(F)c2)C(=O)O1 [LINEZOLID]
log10CFU/ml (Enterococcus faecalis [1]): 0.28 | log10CFU/ml (Enterococcus faecalis [2]): 0.26 | Vd [3]: 112 L | clearance [4]: 232 mL/min | Tmax [5]: 0.5 h | Cmax [6]: 13400 ng/mL | AUBC [7]: 228.8 log10CFU/ml.hr | log10CFU/ml (Enterococcus faecalis [8]): 0.52 | log10CFU/ml (Enterococcus faecalis [9]): 0.55 | Vd [10]: 137 L | ABBC (Enterococcus faecalis [11]): 1.32 log10CFU/ml.hr | Cmax [12]: 4380 ng/mL | AUC at 0.5 h [13]: 10100 ng·h/mL | half-life at 0.5 h (in vitro [14]): 5.01 h | log10CFU/ml (Enterococcus faecalis [15]): 0.79 | log10CFU/ml (Staphylococcus aureus [16]): -0.26 | Vd [17]: 115 L | ABBC (Enterococcus faecalis [18]): -2.66 log10CFU/ml.hr | log10CFU/ml (Enterococcus faecalis [19]): -1.16 | half-life (in vitro [20]): 6.27 h | MRT [21]: 6.81 h | log10CFU/ml (Staphylococcus aureus [22]): -0.21 | Drug uptake [23]: 0.31 µg/mL | log10CFU/ml (Enterococcus faecalis [24]): 0.18 | log10CFU/ml (Enterococcus faecalis [25]): -0.01 | log10CFU/ml (Enterococcus faecalis [26]): -0.08 | log10CFU/ml (Enterococcus faecalis [27]): -0.05
